Measured values of several laboratories.
Each line is one published result; the experiments were not run side by side.
Cell line: MCF7
Read-out: cell growth or viability

NCCC(=O)Nc1ccccc1/N=c1\cc(-c2ccc3nc(N)oc3c2)oc2ccc(O)cc12 gave an inhibition of 12.1% (CCK-8; 1 µM).
With COc1cccc2c1C(=O)c1c(O)c3c(c(O)c1C2=O)C[C@@](O)(C(=O)CO)C[C@@H]3O[C@H]1C[C@H](N)[C@H](O)[C@H](C)O1 the IC50 was 0.5 µM (MTT; 48 h).
With O=C(NCc1cn(Cc2ccc(Br)cc2)nn1)Nc1ccc(Cl)cc1 the viability was 91.2% (CCK-8; 50 µM, 72 h).
With COc1ccc(NC(=O)Nc2cccc(-c3cn(Cc4ccc(Cl)cc4)nn3)c2)cc1 the viability was 104% (CCK-8; 50 µM, 72 h).
With O=C(Nc1ccc(-c2cn(Cc3ccc(Br)cc3)nn2)cc1)Nc1ccccc1Br the viability was 103% (CCK-8; 50 µM, 72 h).
The inhibition of C[C@H](N)C(=O)Nc1ccccc1/N=c1\cc(-c2ccc3c(c2)OCCO3)oc2cc(F)ccc12 is reported as 3.33% (CCK-8; 1 µM).
With O=C(NCc1cn(Cc2cccc(Cl)c2)nn1)Nc1ccc(Cl)cc1 the viability was 87.2% (CCK-8; 50 µM, 72 h).
CNCCC(=O)Nc1ccccc1/N=c1\cc(-c2ccc3nc(N)oc3c2)oc2ccccc12 gave an inhibition of 31.9% (CCK-8; 1 µM).
COc1ccc(NC(=O)Nc2ccc(-c3cn(Cc4ccc(Cl)cc4)nn3)cc2)cc1 gave a viability of 99% (CCK-8; 50 µM, 72 h).
For O=C(NCc1cn(Cc2ccc(Br)cc2)nn1)Nc1ccccc1Br, the viability was 84.7% (CCK-8; 50 µM, 48 h).
With NCCCCC(=O)Nc1ccccc1/N=c1\cc(-c2ccc3c(c2)OCO3)oc2ccccc12 the inhibition was -4.92% (CCK-8; 1 µM).
CN(C)CCNC(=O)c1ccc(-c2nc3ccc4[nH]ncc4c3c3c2CCCCC3)cc1 has a GI50 of 3.32 µM (72 h).
The cell death of CCCS(=O)(=O)Oc1ccc(C=NNC(=O)c2nc3ccccc3s2)cc1 is reported as 46.6% (MTT; 100 µM, 48 h).
The EC50 of CCOc1ccc(C(=O)CC(SCc2ccc(Cl)cc2)C(=O)OC)cc1 (centres unmarked) is reported as 40 µM (MTT; 48 h).
COc1ccc(NC(=O)Nc2cccc(-c3cn(Cc4ccc(C)cc4)nn3)c2)cc1 has a viability of 104% (CCK-8; 50 µM, 48 h).
NCC(=O)Nc1ccccc1/N=c1\cc(-c2ccc3c(c2)OCO3)oc2ccccc12 has an inhibition of 10.9% (CCK-8; 1 µM).
COc1ccc(NC(=O)Nc2cccc(-c3cn(Cc4cccc(Cl)c4)nn3)c2)cc1 gave a viability of 101% (CCK-8; 50 µM, 72 h).
For NCCC(=O)Nc1ccc(/N=c2\cc(-c3ccc4c(c3)OCO4)oc3ccccc23)cc1, the inhibition was 6.42% (CCK-8; 1 µM).
The viability of COc1ccc(NC(=O)Nc2ccc(-c3cn(Cc4ccc(Br)cc4)nn3)cc2)cc1 is reported as 98.4% (CCK-8; 50 µM, 48 h).
For O=C(Nc1cccc(-c2cn(Cc3ccc(Cl)cc3)nn2)c1)Nc1ccccc1Br, the viability was 69.6% (CCK-8; 50 µM, 72 h).
